Reference: ChEMBL document CHEMBL4002579, “Isolation and Structure Elucidation by LC-DAD-MS and LC-DAD-SPE-NMR of Cyclopeptide Alkaloids from the Roots of Ziziphus oxyphylla and Evaluation of Their Antiplasmodial Activity” (J Nat Prod, 2016)

How the values were obtained:
Plasmodium falciparum [1] = test: Antiplasmodial activity against chloroquine-resistant Plasmodium falciparum K1 infected in human O+erythrocytes after 72 hrs by lactate dehydrogenase assay; assay type: functional, cell-based; details: K1, 72 h
MRC5 = test: Cytotoxicity against human MRC5 cells assessed as decrease in cell proliferation/viability after 7 days by MTT assay; assay type: cell-based; details: MRC5, 168 h
Summary of the method: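 Human fetal lung fibroblast MRC-5 cells; tested up to a highest concentration of 64.0 μM. Result is the mean and standard deviation of three experiments.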

Plasmodium falciparum [2] = test: Antiplasmodial activity against multidrug-resistant Plasmodium falciparum K1 assessed as reduction in parasite growth by [3H]-hypoxanthine incorporation assay; assay type: functional

SMILES	IC50 (Plasmodium falciparum [1])	IC50 (MRC5)	IC50 (Plasmodium falciparum [2])
CCC(C)[C@@H]1NC(=O)[C@@H]2[C@H](CCN2C(=O)[C@H](Cc2c[nH]c3ccccc23)N(C)C)Oc2ccc(cc2)/C=C\NC1=O (stereo partly specified)	13.6 µM	> 64 µM	7.3 µM
O=C1N/C=C\c2ccc(cc2)O[C@@H](c2ccccc2)[C@H](NC(=O)[C@@H]2CCCN2C(=O)/C=C/c2ccccc2)C(=O)N[C@H]1C(O)c1ccccc1 (stereo partly specified)	7.4 µM	31.2 µM	
CCC(C)[C@@H]1NC(=O)[C@@H]2[C@H](CCN2C(=O)[C@H](Cc2c[nH]c3ccccc23)N(C)C)Oc2ccc(OC)c(c2)/C=C\NC1=O (stereo partly specified)	3.2 µM	30.6 µM	
CCC(C)[C@@H]1NC(=O)[C@@H]2[C@H](CCN2C(=O)[C@H](Cc2c[nH]c3ccccc23)N(C)C)Oc2ccc(O)c(c2)/C=C\NC1=O (stereo partly specified)	7.1 µM	> 64 µM	
CCC(C)[C@@H]1NC(=O)[C@@H]2[C@H](CCN2C(=O)[C@H](C(C)CC)N(C)C)Oc2ccc(cc2)/C=C\NC1=O (stereo partly specified)	> 32 µM	> 64 µM	
